The source of these data is ChEMBL document CHEMBL4513216, “Probing the Open Global Health Chemical Diversity Library for Multistage-Active Starting Points for Next-Generation Antimalarials” (ACS Infect Dis, 2020).

SMILES strings stand for the structures.

The data set in a line: Toxicity liver stage against HepG2, at 10uM. The data set is classed as cell-based. Set-up: test concentration 10 uM, cell line HepG2-A16-CD81EGFP. The conditions noted are these: human, HepG2-A16-CD81EGFP cells; read-out: INHIBITION
A digest of the protocol:
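Uninfected HepG2-A16-CD81EGFP cells, 3 × 10^3 per well, 1536-well, plated on prespotted compound at 10 μM final, parasite-free screening media added to match infected plates; puromycin 10 μM positive, DMSO 0.5% negative; run in parallel with 48 h PbLuc assay at 37 °C, 5% CO2; viability by CellTiter-Glo luminescence, normalized to controls.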
For the molecule `CCS(=O)(=O)c1ccc2oc([C@H]3CCN(Cc4cccnc4)C3)nc2c1`, the cytotoxicity at 10 µM came to 19.7%.

For `O=C1N(C2CCCCC2)C[C@H]2CN(C3CCC3)CCN12`, the cytotoxicity at 10 µM is 6.44%. To `COC(=O)[C@@H]1Cc2ncn(C)c2CN1S(=O)(=O)c1cccs1` belongs -6.25%; to `O=C(NCCC1=CCCCC1)c1[nH]nc2c1CCCC2`, -80.4%; to `CCCN1CCc2nc(SCc3ccc(F)cc3)[nH]c(=O)c2C1`, -3.37%. With `CC(C)N1C[C@@H](CO)[C@H](c2ccccc2)S1(=O)=O`, the cytotoxicity at 10 µM was -1.94%. In the case of `O=C1NCCN1C(CNS(=O)(=O)C1CC1)Cc1cccc(F)c1` (centres undefined) it was -3.09%; in that of `CN(C)C(=O)NC1COC2(CCN(C(=O)c3ccc(Cl)cc3)CC2)C1` (centres undefined), 0.994%. To `Cn1cccc1C(=O)N1CCC2(CC1)CCN2S(C)(=O)=O` belongs 8.73%; to `CN(C)S(=O)(=O)NCC1OCCc2cn(CC3CCOCC3)nc21` (centres undefined), 7.4%. In the case of `COCCN1CCC2(CCCN(C(=O)c3ccoc3C)C2)C1=O` (centres undefined), the cytotoxicity at 10 µM amounted to 0.369%. To `O=C1CC(c2ccccc2C(F)(F)F)c2sc(N3CCOCC3)nc2N1` (centres undefined) belongs 9.18%.

In the case of `Cc1nn(CC(=O)Nc2ccon2)cc1Br`, the cytotoxicity at 10 µM came out at 4.95%. In the case of `CCn1cc(Cl)c(C(=O)NCCCO)n1` it was 6.42%.

With `COCC(=O)Nc1nn(Cc2ccc(F)cc2)cc1Cl`, the cytotoxicity at 10 µM stood at 7.19%. In the case of `Cc1cc(C(=O)N2CCCC(c3nc(C)no3)C2)on1` (centres undefined) it was 6.93%; in that of `COCC(=O)NCCCn1ncc2c(C)cccc21`, 7.55%. To `CN1CCCC1c1ccnc2nccn12` (centres undefined) belongs 6.84%. To `CNC(=O)CCc1cc(C)nc(C2CCN(c3ccccc3)CC2)c1` belongs 3.56%; to `CSc1nnc(C2CCN(C(=O)N3CCCC3)CC2)n1C(C)C`, 8.54%. With `CO[C@H]1CN(Cc2nc3ccccc3n2C)CC[C@@]12CCCO2`, the cytotoxicity at 10 µM was 2.5%.

As to `CN(C)c1nccc(C2CN(S(C)(=O)=O)C2)n1`, the cytotoxicity at 10 µM stood at 6.95%. In the case of `CCn1c(C)nc2cc(NC(=O)C3CN(C(C)=O)C3)ccc21` it was 3.46%. To `O=C(CO)N1CCC(c2ccnc(Nc3cc(C(F)(F)F)ccn3)n2)C1` (centres undefined) belongs 18%; to `COCC(O)CNC(=O)Nc1ccc(Cl)cc1-n1cccc1` (centres undefined), -6.93%.

Take `COc1cc(NCCNC(=O)c2cc[nH]c2C)cc(OC)c1`: the cytotoxicity at 10 µM is -4.33%. To `Cc1ccc(NC(=O)N(C)C)c(C(=O)OCC(=O)NC2CCCC2)c1` belongs -8.03%. With `COc1ccc(-c2cnc(CN(CC(N)=O)C3CCCC3)o2)cc1`, the cytotoxicity at 10 µM is -7.95%. In the case of `Cc1nc2n(n1)CC(NCCc1cccs1)CC2` (centres undefined) it was -9.77%. In the case of `O=C(CS(=O)(=O)Cc1nnnn1C1CC1)NCC1CC1` it was 16.6%; in that of `O=S(=O)(Cc1ccccc1F)N1CCCC1c1nnc2n1CCCCC2` (centres undefined), 7.17%.

`CC(NC(=O)COc1ccccc1C(=O)O)c1ccc(F)cc1` (centres undefined): the cytotoxicity at 10 µM is -1.11%. In the case of `Cc1ccc(C(=O)Nc2cccc3c2C(=O)NC3)c(C)n1` it was 0.102%; in that of `Cc1nc(CNCC(C)c2nc3ccccc3o2)cs1` (centres undefined), 14.5%; in that of `CC(C)(C)c1cc(NC(=O)CN2CCCCC2Cn2cncn2)on1` (centres undefined), 0.0788%. Turning to `CC1(C)CCC(C(=O)N2CCCO2)c2ccccc21` (centres undefined), the cytotoxicity at 10 µM is -0.636%. In the case of `Cc1oc(CN(C)C(=O)c2ccc(C(F)(F)F)cc2)cc1C(=O)O` it was 9.08%; in that of `Cc1noc(C)c1Cc1nc(N(C)C)no1`, 9.21%; in that of `CCC(Nc1nnnn1-c1ccccc1)C(=O)Nc1nc(C)cs1` (centres undefined), -23%. In the case of `CCC(Nc1nnnn1-c1ccccc1)C(=O)NCc1ccsc1` (centres undefined) it was -3.56%; in that of `CNC(=O)c1ccccc1NCc1ncnn1C`, -0.393%. To `O=S(=O)(CCC1CCCO1)NCc1ncc(-c2ccccc2)o1` (centres undefined) belongs 3.7%; to `CCS(=O)(=O)c1ccc2c(c1)N1CCS(=O)(=O)N=C1O2`, 10.3%; to `O=S(=O)(Nc1ccccn1)c1cc(Cl)cc2c1OCC2`, 0.38%. Regarding `Cc1cccc(C(C)(C)CNC(=O)CN(C)c2cnccn2)c1`, the cytotoxicity at 10 µM was found to be 1.79%. On to `CN1CC(C(=O)NCCc2ccc3c(c2)OCO3)CC1=O` (centres undefined), for which the cytotoxicity at 10 µM stood at 2.55%.

`CS(=O)(=O)CCCNC1(c2cccc(F)c2)CC1`: the cytotoxicity at 10 µM is -3.39%. To `O=C(NCCc1ccccc1)N1CCC(C2OCCO2)CC1` belongs -46.5%; to `CNS(=O)(=O)c1cccc(C(C)NCc2cccc(OC)c2)c1` (centres undefined), -12.3%.

Consider `Cc1nc(C)n(CC2CCCCN2CCCS(=O)(=O)N(C)C)n1` (centres undefined), for which the cytotoxicity at 10 µM was -18.5%. Regarding `COC(=O)C(C)(C)NC(=O)C1CC(=O)N(C2CCCC2)C1` (centres undefined), the cytotoxicity at 10 µM is -10.3%. Turning to `CCN1CCCCC1C(=O)N1CCc2onc(-c3ccc(Cl)cc3)c2C1` (centres undefined), the cytotoxicity at 10 µM is -60.1%.

Regarding `CCCc1cc(C(=O)N[C@@H](CO)[C@@H](O)c2ccccc2)n(C)n1`, the cytotoxicity at 10 µM is 4.76%. To `CCC(C)N(Cc1sccc1C)C(=O)c1ccc(S(C)(=O)=O)cc1` (centres undefined) belongs 6.7%. On to `Cc1noc(CN(C)Cc2cnc(N3CCOCC3)nc2)n1`, for which the cytotoxicity at 10 µM was -14%. On to `NC(=O)CN1CC2(CCC1=O)CCN(Cc1cc(F)cc(F)c1)CC2`, for which the cytotoxicity at 10 µM is 7.1%. As for `C[C@@H]1CN(Cc2cccnc2)C[C@]1(C)O`, the cytotoxicity at 10 µM was -6.1%. Regarding `COCCCN(C)C(=O)Cn1cccc(OC)c1=O`, the cytotoxicity at 10 µM was found to be 7.52%. As to `CCn1nc(C)c(C(=O)N2C[C@@H](CN(C)CCOC)[C@@H](CO)C2)c1C`, the cytotoxicity at 10 µM turned out to be 1.35%.

Regarding `Cc1cc(OCC(O)c2nc3c([nH]2)CC(C)(C)CNC3=O)ccc1Cl` (centres undefined), the cytotoxicity at 10 µM was -1.57%. In the case of `NC(=O)c1cc2c(nc1CCOCc1ccccc1)CCC2` it was 2.99%; in that of `CC(=O)NCc1nc(Cc2cccc(Cl)c2)nn1C1CCN(C)CC1`, -1.12%. In the case of `CN(Cc1ccno1)c1nc(C2CCCC2)nc2c1cnn2C` it was 7.27%. For the molecule `NC1(C(=O)NCCC2CN(Cc3ccco3)CCO2)CCCC1` (centres undefined), the cytotoxicity at 10 µM was -1.03%. In the case of `CN(C)C(=O)C1CCCN1C(=O)c1ccc(Cn2ccnc2)o1` (centres undefined) it was -0.304%; in that of `CC(C)[C@H]1CN(CCCO)C[C@@H]1NC(=O)CCC(F)(F)F`, -0.6%. As for `CC(C)(C)n1ccc(C(=O)N2CCCC(c3ncc[nH]3)C2)c1` (centres undefined), the cytotoxicity at 10 µM was determined as 2.96%. To `COCCS(=O)(=O)c1ncc(CN(C)CC(C)C)n1Cc1ccccc1` belongs -1.27%.

Consider `CC(=O)c1cc(C(=O)N2CCC3(CC2)Nc2ccccc2NC3=O)cs1`, for which the cytotoxicity at 10 µM stood at 3.54%. On to `Cc1ccc2nc(CN3CCCC3c3cccnc3)cc(O)c2c1` (centres undefined), for which the cytotoxicity at 10 µM is 3.16%. Take `CCOc1ccc2[nH]c(=O)c(CN3CCC(O)CC3)cc2c1`: the cytotoxicity at 10 µM was 1.25%. To `CS(=O)(=O)NCc1cc2n(n1)CCCN(Cc1nc3ccccc3[nH]1)C2` belongs -4.55%. To `CN(C)S(=O)(=O)N1CCN(C(=O)c2ccc3ccn(C)c3c2)CC1` belongs -7.56%. In the case of `CC(C)C(=O)NCC(=O)N(C)C1CCCN(CCc2ccccc2)C1` (centres undefined) it was -16.9%; in that of `Cc1cc(C2CCCN2Cc2ccn(C)c(=O)c2)on1` (centres undefined), -6.04%.

For `Cc1nc(CN2CCCC(NCc3ccsc3)C2)no1` (centres undefined), the cytotoxicity at 10 µM is 0.504%.

With `c1ccc(CCN2CCN(c3ccc4nncn4n3)CC2)nc1`, the cytotoxicity at 10 µM is -7.93%. Turning to `CC(Cn1cccn1)NC(=O)Nc1nccs1` (centres undefined), the cytotoxicity at 10 µM was -9.55%. On to `Cc1ncc2c(n1)CCN(C(=O)Cc1c(C)noc1C)C2`, for which the cytotoxicity at 10 µM is -8.55%.

For the molecule `O=C(CN1CCCC1Cn1cncn1)NCCOc1cccc(F)c1` (centres undefined), the cytotoxicity at 10 µM is -3.24%. To `COc1c(CNCCNC(=O)c2ccco2)c(C)nn1C` belongs -5.92%; to `O=C1NCCN1C1CCCN(Cc2nnc(-c3ccc(F)cc3)o2)C1` (centres undefined), -7.69%. Regarding `CN1CCCC1CNC(=O)CCCOc1ccc(F)cc1` (centres undefined), the cytotoxicity at 10 µM was -7.67%. To `COC(=O)CN(C)C1CCc2ccccc21` (centres undefined) belongs -7.59%; to `CC(=O)N1CCN(C(=O)CCOc2ccc(C(C)C)cc2)CC1`, -6.51%.

`CCc1nc(C2CCCN(C(=O)CCn3ccccc3=O)C2)no1` (centres undefined): the cytotoxicity at 10 µM was -12.3%. In the case of `CCc1nccn1C1CCCN(C(=O)c2csc(NC(C)=O)n2)C1` (centres undefined) it was -13%; in that of `Fc1ccc([C@@H]2COC[C@H]2NCc2cccc(F)c2)cc1`, -2.92%; in that of `COc1ccc(C(=O)CN(C2=NCCCCC2)c2ccccc2)cc1`, 9.62%. In the case of `CCS(=O)(=O)N1CCc2c(CN(C)Cc3ccco3)cncc2C1` it was -4.85%; in that of `Cn1cc(CN2CCC3(CCC(C(=O)NCC4CC4)C3)CC2)cn1` (centres undefined), 3.47%. Consider `CC(=O)NC1CCN(c2cc(C3CCNCC3)ccn2)CC1`, for which the cytotoxicity at 10 µM was 2.93%. In the case of `Cn1nc(Cn2cccn2)c2c1CN(Cc1ccoc1)C2` it was -3.77%; in that of `Cc1ccc(N2C[C@@H]3CCCO[C@@H]3[C@H](N3CCCC3)C2)nn1`, 2.96%. On to `CCn1ccnc1CN1CCNCC1C` (centres undefined), for which the cytotoxicity at 10 µM was -3.03%. To `CN(C)c1ncnc2c1CCN(CC1CCOC1)CC2` (centres undefined) belongs 0.745%.

`CCN(CC)[C@@H]1CN(Cc2nccn2C)[C@@H]2CCCO[C@H]12`: the cytotoxicity at 10 µM is 4.92%. To `c1ccc(CN2CCc3ncnc(-c4ccsc4)c3CC2)nc1` belongs 3.91%; to `Cn1cnc2c1C(COCc1cccnc1)N(Cc1nccs1)CC2` (centres undefined), 10.5%.
